Results on 15 compounds are retold here after ChEMBL document CHEMBL1133676, “Synthesis and hypolipidemic and antiplatelet activities of alpha-asarone isomers in humans (in vitro), mice (in vivo), and rats (in vivo)” (2000).

The Inhibition is the share of the control response that was lost under treatment.

Holding throughout (assay type): functional
The subject of experiment [1] is Mus musculus. The experiment is described as follows: Effect on acute pulmonary thromboembolism in mice at 100 mg/kg expressed as no. of killed or paralyzed to no. of tested observed after 10 min. In outline: (§1)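 Male Swiss mice (29.4 ± 2.6 g) were given a single ip dose 1 h before a rapid tail-vein injection of collagen (25 μg/mouse) plus epinephrine (27 μg/mouse) in 0.154 M NaCl. Vehicles were miglyol 812 for asarones, or DMSO with Sörensen phosphate buffer pH 7.0 for ketorolac, at 0.1 mL/10 g. Death or paralysis was scored within 10 min; controls received vehicle only; χ² test.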

In experiment [2] the test system is Mus musculus. The experiment can be described thus: Effect on acute pulmonary thromboembolism in mice at 100 mg/kg. A digest of the protocol:
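Male Swiss mice (29.4 ± 2.6 g) received a single ip dose 1 h before a rapid tail-vein injection of collagen (25 μg/mouse) plus epinephrine (27 μg/mouse) in 0.154 M NaCl. Asarones were given in miglyol 812, and ketorolac in DMSO/Sörensen phosphate buffer pH 7.0, at 0.1 mL/10 g. Death or paralysis was scored within 10 min and reported as % protected versus vehicle controls; χ² test.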

Experiment [3] is filed under the species Homo sapiens. The experiment is described as follows: In vitro inhibition of human platelet aggregation induced by 10 uM ADP after incubation at 100 uM. In outline: (§2)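 Born turbidimetric assay in citrated platelet-rich plasma from healthy male volunteers, with platelet-poor plasma set as 100% transmission. Agents in 95% ethanol were preincubated with PRP for 2 min at 37 °C, stirred at 1000 rpm.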

Experiment [4] is filed under the species Homo sapiens. The experiment can be described thus: In vitro inhibition of human platelet aggregation induced by 10 uM ADP after incubation at 150 uM. In outline:
as §2

The species entered for experiment [5] is Homo sapiens. The experiment is described as follows: In vitro inhibition of human platelet aggregation induced by 10 uM ADP after incubation at 200 uM. In outline: as §2
The species named for experiment [6] is Homo sapiens. The experiment can be described thus: In vitro inhibition of human platelet aggregation induced by 10 uM ADP after incubation at 250 uM. A digest of the protocol: as §2
Experiment [7] is filed under the species Homo sapiens. The experiment is described as follows: In vitro inhibition of human platelet aggregation induced by 10 uM ADP after incubation at 300 uM. In outline: as §2
In experiment [8] the test system is Rattus norvegicus. The experiment is described as follows: HDL (high density lipoproteins) cholesterol level in Wistar male rats at a dose of 80 mg/kg. A digest of the protocol:
(§3)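 Agents in oil (5 mL/kg) were given once daily by gastric intubation. Doses were 80 mg/kg for test agents and 150 mg/kg for the positive control; chow-fed and vehicle-oil groups served as controls. After a 16 h fast and ether anesthesia, ocular-puncture blood was drawn. Serum lipids were measured by kit spectrophotometry; Student's t-test, n = 9–10.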

Experiment [9] has as its system Rattus norvegicus. The experiment is described as follows: LDL (low density lipoproteins) cholesterol level in Wistar male rats at a dose of 80 mg/kg. In outline:
(§4)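 Compounds in oil (5 mL/kg) were given by gastric intubation once daily, at 80 mg/kg or 150 mg/kg for clofibrate. Rats were then fasted 16 h […], and serum lipids were measured spectrophotometrically with kits; Student's t-test.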

Experiment [10] relates to Rattus norvegicus. The experiment is described as follows: Total cholesterol level in Wistar male rats administered at a dose of 80 mg/kg. In outline: as §3
The test system of experiment [11] is Rattus norvegicus. The experiment is described as follows: Triglyceride level in Wistar male rats administered at a dose of 80 mg/kg. In outline:
as §3

Experiment [12] has as its system Rattus norvegicus. The experiment can be described thus: Total cholesterol level in Wistar male rats at a dose of 80 mg/kg. A digest of the protocol: as §4
The test system of experiment [13] is Rattus norvegicus. The experiment is described as follows: Triglyceride level in Wistar male rats at a dose of 80 mg/kg. A digest of the protocol:
as §4

In experiment [14] the test system is Mus musculus. The experiment can be described thus: Effect on acute pulmonary thromboembolism in mice at 25 mg/kg expressed as no. of killed or paralyzed to no. of tested observed after 10 min.
In experiment [15] the test system is Mus musculus. The experiment can be described thus: Effect on acute pulmonary thromboembolism in mice at 25 mg/kg.
The species named for experiment [16] is Rattus norvegicus. The experiment can be described thus: HDL (high density lipoproteins) cholesterol level in Wistar male rats. A digest of the protocol: as §3
The species entered for experiment [17] is Rattus norvegicus. The experiment can be described thus: LDL (low density lipoproteins) cholesterol level in Wistar male rats. In outline: as §4
Experiment [18] is filed under the species Rattus norvegicus. The experiment is described as follows: Cholesterol level in Wistar male rats. A digest of the protocol:
as §3

For experiment [19], the species on record is Rattus norvegicus. The experiment can be described thus: Triglyceride level in Wistar male rats. A digest of the protocol:
as §3

For experiment [20], the system named is Rattus norvegicus. The experiment can be described thus: HDL (high density lipoproteins) cholesterol level in Wistar male rats at 150 mg/kg. In outline:
as §3

The subject of experiment [21] is Rattus norvegicus. The experiment is described as follows: LDL (low density lipoproteins) cholesterol level in Wistar male rats at 150 mg/kg. A digest of the protocol:
as §4

Experiment [22] relates to Rattus norvegicus. The experiment can be described thus: Triglyceride level in Wistar male rats at a dose of 150 mg/kg. In outline:
as §3

Experiment [23] has as its system Rattus norvegicus. The experiment is described as follows: Total cholesterol level in Wistar male rats at a dose of 150 mg/kg. In outline: as §3
The test system of experiment [24] is Mus musculus. The experiment is described as follows: Effect on acute pulmonary thromboembolism in mice at 50 mg/kg expressed as no. of killed or paralyzed to no. of tested observed after 10 min. In outline:
as §1

In experiment [25] the test system is Mus musculus. The experiment is described as follows: Effect on acute pulmonary thromboembolism in mice at 50 mg/kg. In outline: as §1

For `C/C=C/c1ccc(OC)c(OC)c1OC`, the “No. of killed or paralyzed” value in the experiment on Mus musculus [1] turned out to be 14. Besides, in the experiment on Mus musculus [2], the Protected is 0%.
On to `C/C=C/c1c(OC)cc(OC)cc1OC`, for which the Inhibition came to 15.9% in the experiment listed under Homo sapiens [3]; 19% in the experiment filed under Homo sapiens [4]; 31% in the experiment listed under Homo sapiens [5]; 7.5% in the experiment filed under Homo sapiens [6]; 17.5% in the experiment listed under Homo sapiens [7]. In addition, the “No. of killed or paralyzed” value in the experiment with Mus musculus [1] is 30. In the experiment on Mus musculus [2], this compound came in with a Protected of 25%.
On to `C/C=C/c1cc(OC)cc(OC)c1OC`, for which the Inhibition was 13% in the experiment listed under Homo sapiens [3]; 25.4% in the experiment filed under Homo sapiens [4]; 35.4% in the experiment listed under Homo sapiens [5]; 38.3% in the experiment listed under Homo sapiens [6]; 38.3% in the experiment filed under Homo sapiens [7]. Besides, in the experiment with Mus musculus [1], the “No. of killed or paralyzed” value was found to be 12. In the experiment with Mus musculus [2], this compound gave a Protected of 52%.
For the compound `C/C=C/c1cc(OC)c(OC)c(OC)c1`, in the experiment on Mus musculus [1], the “No. of killed or paralyzed” value is listed as 17. In the experiment on Mus musculus [2], this compound gave a Protected of 19%.
In the experiment with Rattus norvegicus [8], `C/C=C/c1ccc(OC)c(OC)c1OC.CC(C)CCC[C@@H](C)[C@H]1CC[C@H]2[C@@H]3CC=C4C[C@@H](O)CC[C@]4(C)[C@H]3CC[C@]12C` had an HDL cholesterol of 42.8 mg/dL. Moreover, the LDL cholesterol in the experiment on Rattus norvegicus [9] came out at 30.1 mg/dL. For the same compound, the Total cholesterol in the experiment with Rattus norvegicus [10] was found to be 96.6 mg/dL. The Triglyceride level with Rattus norvegicus [11] is 125 mg/dL.
In the same order, the values of `C/C=C/c1cc(OC)cc(OC)c1OC.CC(C)CCC[C@@H](C)[C@H]1CC[C@H]2[C@@H]3CC=C4C[C@@H](O)CC[C@]4(C)[C@H]3CC[C@]12C` are 39.2 mg/dL, 35.8 mg/dL, 97.9 mg/dL and 140 mg/dL.
In the experiment with Rattus norvegicus [8], `C/C=C/c1cc(OC)c(OC)c(OC)c1.CC(C)CCC[C@@H](C)[C@H]1CC[C@H]2[C@@H]3CC=C4C[C@@H](O)CC[C@]4(C)[C@H]3CC[C@]12C` yielded an HDL cholesterol of 45.3 mg/dL. The compound further had an LDL cholesterol with Rattus norvegicus [9] of 19.8 mg/dL. The compound further showed a Total cholesterol with Rattus norvegicus [10] of 93.4 mg/dL. Moreover, in the experiment on Rattus norvegicus [11], the Triglyceride level amounted to 136 mg/dL.
The like results for `C/C=C/c1c(OC)cc(OC)cc1OC.CC(C)CCC[C@@H](C)[C@H]1CC[C@H]2[C@@H]3CC=C4C[C@@H](O)CC[C@]4(C)[C@H]3CC[C@]12C` were, in that order, 37.9 mg/dL, 36.9 mg/dL, 98.1 mg/dL and 116 mg/dL.
Consider `C/C=C/c1c(OC)ccc(OC)c1OC.CC(C)CCC[C@@H](C)[C@H]1CC[C@H]2[C@@H]3CC=C4C[C@@H](O)CC[C@]4(C)[C@H]3CC[C@]12C`, for which the HDL cholesterol in the experiment on Rattus norvegicus [8] was 30.2 mg/dL. Also, the LDL cholesterol with Rattus norvegicus [9] came out at 48.2 mg/dL. Moreover, in the experiment on Rattus norvegicus [10], the Total cholesterol stood at 115 mg/dL. The compound further registered a Triglyceride level with Rattus norvegicus [11] of 162 mg/dL.
The compound `C/C=C/c1cc(OC)c(OC)cc1OC.CC(C)CCC[C@@H](C)[C@H]1CC[C@H]2[C@@H]3CC=C4C[C@@H](O)CC[C@]4(C)[C@H]3CC[C@]12C` [ALPHAASARONE AND CHOLESTEROL] yielded an HDL cholesterol with Rattus norvegicus [8] of 45.5 mg/dL. In the experiment with Rattus norvegicus [9], this compound displayed an LDL cholesterol of 24.4 mg/dL. In the experiment with Rattus norvegicus [12], the Total cholesterol came out at 113.6 mg/kg. The same compound returned a Triglyceride level with Rattus norvegicus [13] of 219.3.
In the case of `CC(=O)Oc1ccccc1C(=O)O` [ASPIRIN], the Inhibition turned out to be 31.2% in the experiment filed under Homo sapiens [3], 37.1% in the experiment filed under Homo sapiens [4], 48.5% in the experiment listed under Homo sapiens [5] and 56.4% in the experiment filed under Homo sapiens [6]. In addition, in the experiment with Mus musculus [14], the “No. of killed or paralyzed” value is 28. The Protected in the experiment with Mus musculus [15] was 45%.
Regarding `CC(C)CCC[C@@H](C)[C@H]1CC[C@H]2[C@@H]3CC=C4C[C@@H](O)CC[C@]4(C)[C@H]3CC[C@]12C` [CHOLESTEROL], the HDL cholesterol in the experiment listed under Rattus norvegicus [16] is 29 mg/dL. Moreover, the LDL cholesterol in the experiment filed under Rattus norvegicus [17] turned out to be 43.2 mg/dL. In the experiment listed under Rattus norvegicus [18], the Total cholesterol amounted to 111 mg/dL. In the experiment filed under Rattus norvegicus [19], this compound returned a Triglyceride level of 125 mg/dL.
`CC(C)CCC[C@@H](C)[C@H]1CC[C@H]2[C@@H]3CC=C4C[C@@H](O)CC[C@]4(C)[C@H]3CC[C@]12C.CCOC(=O)C(C)(C)Oc1ccc(Cl)cc1` [CLOFIBRATE + CHOLESTEROL] gave an HDL cholesterol in the experiment with Rattus norvegicus [20] of 22.1 mg/dL. Besides, in the experiment with Rattus norvegicus [21], the LDL cholesterol came to 46.1 mg/dL. The compound further showed a Triglyceride level in the experiment on Rattus norvegicus [22] of 91.6 mg/dL. In addition, the Total cholesterol in the experiment with Rattus norvegicus [23] is 85.8 mg/dL.
Consider `O=C(c1ccccc1)c1ccc2n1CCC2C(=O)O` (configuration not stated) [KETOROLAC], for which the “No. of killed or paralyzed” value in the experiment on Mus musculus [1] amounted to 16. In the experiment with Mus musculus [2], this compound displayed a Protected of 33%.
`C/C=C/c1cc(OC)c(OC)cc1OC` [TRANS-ASARONE]: the Inhibition in the experiment filed under Homo sapiens [3] is recorded as 4%; in the experiment listed under Homo sapiens [4] it was 14.7%; in the experiment filed under Homo sapiens [5], 40.3%; in the experiment listed under Homo sapiens [6], 30.3%; in the experiment filed under Homo sapiens [7], 47%. The “No. of killed or paralyzed” value with Mus musculus [1] came to 10; in the experiment on Mus musculus [24], 13. The Protected was 44% in the experiment on Mus musculus [2] and 0% in the experiment with Mus musculus [25].
